Assay [1] concerns DU-145. The assay can be described thus: The In vitro cytotoxicity value corresponding to 50% growth inhibition against DU-145 (prostate) cell line. The class given is functional. The following applies: Homo sapiens.
Assay [2] addresses Estrogen receptor (Rattus norvegicus) (UniProt P06211+Q62986). The experiment in a line: Relative binding affinity for estrogen receptor using a tritium labeled estrogen as the tracer and immature rat uterine cytosol. The class given is protein assay. The following applies: Uterus. An outline of the steps: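 Competitive radiometric binding with a tritiated estrogen tracer and immature rat uterine cytosol as receptor source, incubated at 0 °C for 18 or 20 h. […] Coefficient of variation between replicate experiments is typically below 30%.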

In assay [3] the target is Tubulin beta chain (Bos taurus) (UniProt Q6B856). The assay can be described thus: Evaluated for % inhibition of colchicine binding to tubulin. The following applies: concentration not given here. On the set-up: concentration or dose not given beside the values. The method in brief:
(§1)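 Mixtures held 1.0 µM bovine brain tubulin (0.1 mg/mL), 5.0 µM [³H]colchicine and 50 µM inhibitor, incubated 10 min at 37 °C. Bound-colchicine inhibition is given as percent, from triplicate samples in each experiment.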

Assay [4] concerns SF-539. The assay can be described thus: The In vitro cytotoxicity corresponding to 50% growth inhibition against […] (central nervous system) cell line. The class given is functional. The following applies: Homo sapiens.
The test system of assay [5] is Panel (Carcinoma cell lines). The experiment in a line: Mean graph midpoint for growth inhibition of all human cancer cell lines. The class given is functional.
Assay [6] has as its target T1, Tubulin (Bos taurus, UniProt Q6B856+Q862L2+Q862F3). The assay can be described thus: Evaluated for inhibition of tubulin polymerization. The class given is functional. The method in brief: (§2)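 Electrophoretically homogeneous bovine brain tubulin at 1.2 mg/mL (12 µM), preincubated at 26 °C with varying compound concentrations, then chilled on ice before GTP was added. Assembly was followed at 26 °C by turbidity at 350 nm, and the extent was read at 20 min. IC50 was derived graphically from at least two independent assays.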

The test system of assay [7] is SN12C. The assay can be described thus: In vitro cytotoxicity value corresponding to 50% growth inhibition against SN12C (renal) cell line. The class given is functional. The following applies: Homo sapiens.
For assay [8], the system named is OVCAR-3. The experiment in a line: In vitro cytotoxicity value corresponding to 50% growth inhibition against OVCAR-3 (ovarian) cell line. The class given is functional. The following applies: Homo sapiens.
Assay [9] has as its system HOP-62. The assay can be described thus: The In vitro cytotoxicity value is the concentration corresponding to 50% growth inhibition against HOP-62 (non small cell lung) cell line. The following applies: Homo sapiens. The class given is functional.
The subject of assay [10] is MDA-MB-435. The assay can be described thus: In vitro cytotoxicity value corresponding to 50% growth inhibition against MDA-MB-435 (breast) cell line. The class given is functional. The following applies: Homo sapiens.
In assay [11] the test system is UACC-62. The experiment in a line: In vitro cytotoxicity value corresponding to 50% growth inhibition against UACC-62(melanoma) cell line. The class given is functional. The following applies: Homo sapiens.
Assay [12] deals with HCT-116. The assay can be described thus: The In vitro cytotoxicity value is the concentration of the compound corresponding to 50% growth inhibition againstHCT-116 (colon) cell line. The class given is functional. The following applies: Homo sapiens.
Assay [13] relates to HOP-62. The experiment in a line: In vitro cytotoxicity value is the concentration corresponding to 50% growth inhibition against HOP-62(non small cell lung) cell line. The class given is functional. The following applies: Homo sapiens.
In assay [14] the target is T1, Tubulin. The assay can be described thus: The compound was evaluated for inhibition of tubulin polymerization, which is purified from bovine brain. The class given is functional. The method in brief: as §2
The subject of assay [15] is SN12C. The assay can be described thus: In vitro cytotoxicity value is the concentration corresponding to 50% growth inhibition against SN12C (renal) cell line. The class given is functional. The following applies: Homo sapiens.
Assay [16] has as its system SF-539. The assay can be described thus: In vitro cytotoxicity value is the concentration corresponding to 50% growth inhibition against […] (central nervous system) cell line. The class given is functional. The following applies: Homo sapiens.
Assay [17] concerns MDA-MB-435. The experiment in a line: In vitro cytotoxicity value is the concentration corresponding to 50% growth inhibition against MDA-MB-435 (breast) cell line. The following applies: Homo sapiens. The class given is functional.
Another assay has as its target Tubulin (Bos taurus) (UniProt Q6B856+Q862L2+Q862F3). The assay can be described thus: The compound was evaluated for inhibition of colchicine binding to tubulin. The following applies: concentration not given here. The class given is protein assay. The method in brief: as §1
In assay [18] the test system is DU-145. The experiment in a line: In vitro cytotoxicity value is the concentration corresponding to 50% growth inhibition against DU-145 (prostate) cell line. The class given is functional. The following applies: Homo sapiens.
Assay [19] has as its system HCT-116. The experiment in a line: In vitro cytotoxicity value is the concentration of the compound corresponding to 50% growth inhibition against HCT116 (colon) cell line. The class given is functional. The following applies: Homo sapiens.
In assay [20] the test system is OVCAR-3. The assay can be described thus: In vitro cytotoxicity value is the concentration corresponding to 50% growth inhibition against OVCAR-3 (ovarian) cell line. The class given is functional. The following applies: Homo sapiens.
The subject of assay [21] is UACC-62. The experiment in a line: In vitro cytotoxicity value is the concentration corresponding to 50% growth inhibition against UACC-62(melanoma) cell line. The class given is functional. The following applies: Homo sapiens.
For assay [22], the system named is HCT-116. The experiment in a line: In vitro cytotoxicity value corresponding to 50% growth inhibition against HCT116 (colon) cell line. The class given is functional. The following applies: Homo sapiens.
Assay [23] relates to HOP-62. The assay can be described thus: In vitro cytotoxicity value corresponding to 50% growth inhibition against HOP-62(non small cell lung) cell line. The class given is functional. The following applies: Homo sapiens.

Sequence of Tubulin beta chain (Bos taurus) (Q6B856 whole entry): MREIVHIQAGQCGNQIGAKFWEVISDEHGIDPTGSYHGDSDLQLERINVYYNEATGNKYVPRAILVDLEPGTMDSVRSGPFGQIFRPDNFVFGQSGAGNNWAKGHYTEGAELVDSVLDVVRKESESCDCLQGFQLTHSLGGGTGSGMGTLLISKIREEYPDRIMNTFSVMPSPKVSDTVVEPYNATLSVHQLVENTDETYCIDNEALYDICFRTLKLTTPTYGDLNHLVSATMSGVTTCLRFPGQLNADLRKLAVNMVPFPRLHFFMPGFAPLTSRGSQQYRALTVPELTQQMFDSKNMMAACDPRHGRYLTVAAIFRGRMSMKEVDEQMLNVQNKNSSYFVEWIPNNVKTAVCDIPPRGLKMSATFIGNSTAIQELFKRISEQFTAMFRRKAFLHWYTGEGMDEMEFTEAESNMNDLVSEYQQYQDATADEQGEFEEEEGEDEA

As usually defined, the GI50 is the concentration at which growth is held to half of that of the control. In general, inhibition refers to the share of the control response that was lost under treatment. What is called IC50 is the concentration needed to halve the response being measured. For `COc1cc2c(cc1O)CC[C@@H]1[C@@H]2CC[C@]2(C)[C@@H](O)CC[C@@H]12` [2-METHOXYESTRADIOL], the GI50 with DU-145 [1] is 1.8 µM; with SF-539 [4], 0.32 µM; in assay [5] it was 1.3 µM; in the assay on SN12C [7], 0.95 µM; in the assay with OVCAR-3 [8], 0.21 µM; with HOP-62 [9], 0.7 µM. For the same compound, the figures for the GI50 in the assay on MDA-MB-435 [10], with UACC-62 [11] and in the assay on HCT-116 [12] were 0.08 µM, 0.36 µM and 0.47 µM, respectively. In addition, the relative binding affinity (RBA) in [2] stood at 0.245. The compound also came in with an inhibition in [3] of 19%. The same compound came in with a half-inhibitory concentration (IC50) against Tubulin [6] of 3.1 µM.
As for `C[C@]12CC[C@@H]3c4cc(OCC(F)(F)F)c(O)cc4C(=O)C[C@H]3[C@@H]1CC[C@@H]2O`, the GI50 in the assay on HOP-62 [13] came to 8.7 µM; with SN12C [15] it was 24 µM; in assay [5], 9.8 µM; with SF-539 [16], 5.1 µM; with MDA-MB-435 [17] it was 27 µM; in the assay on DU-145 [18], 15 µM. The GI50 with HCT-116 [19] is 3.7 µM; with OVCAR-3 [20], 3.5 µM; with UACC-62 [21], 3.3 µM. The IC50 against Tubulin [14] was found to be 24 µM. On Tubulin (Bos taurus), the inhibition stood at 1.7%.
For `Cc1cc2cc3c(cc2o1)CC[C@@H]1[C@@H]3CC[C@]2(C)[C@@H](O)CC[C@@H]12`, the concentration for 50% growth inhibition (GI50) in the assay with HCT-116 [22] came to 0.51 µM; in the assay with DU-145 [1] it was 17 µM; with SF-539 [4], 14 µM; in [5], 14 µM; in the assay on SN12C [7] it was 16 µM; with OVCAR-3 [8], 18 µM. Moreover, the GI50 with HOP-62 [9] came to 19 µM; in the assay with MDA-MB-435 [10], 23 µM; in the assay with UACC-62 [11], 16 µM. This compound also registered an IC50 at Tubulin [6] of more than 40 µM.
In the case of `C[C@]12CC[C@@H]3c4cc(Br)c(O)c(Br)c4CC[C@H]3[C@@H]1CC[C@@H]2O`, the GI50 with DU-145 [1] was 40 µM; with SF-539 [4], 21 µM; in [5], 25 µM; in the assay on SN12C [7], 28 µM; with OVCAR-3 [8], 17 µM; in the assay with MDA-MB-435 [10] it was 27 µM. Moreover, the GI50 stood at 17 µM with UACC-62 [11] and 20 µM with HCT-116 [12]. The same compound displayed an IC50 against Tubulin [6] of more than 40 µM.
As for `C[C@]12CC[C@@H]3c4cc(OCC(F)(F)F)c(O)cc4/C(=N\O)C[C@H]3[C@@H]1CC[C@@H]2O`, the GI50 stood at 0.031 µM in the assay on HCT-116 [22]; 0.017 µM with HOP-62 [23]; 0.049 µM in the assay with DU-145 [1]; 0.021 µM with SF-539 [4]; 0.066 µM in [5]; 0.045 µM with SN12C [7]. The GI50 stood at 0.016 µM in the assay on OVCAR-3 [8], 0.01 µM in the assay on MDA-MB-435 [10] and 0.015 µM in the assay on UACC-62 [11]. On Tubulin [14], this compound had an IC50 of 2.3 µM. Besides, in assay [2], the relative binding affinity (RBA) was found to be 0.007. The same compound had an inhibition at Tubulin (Bos taurus) of 28%.

Values taken from ChEMBL document CHEMBL1130095, “Synthesis of analogs of 2-methoxyestradiol with enhanced inhibitory effects on tubulin polymerization and cancer cell growth” (J Med Chem, 1997).
